Experimental data as given in ChEMBL document CHEMBL3098020, “Synthesis and biological evaluation of novel 2-amino-3-aroyl-4-neopentyl-5-substituted thiophene derivatives as allosteric enhancers of the A₁ adenosine receptor” (Bioorg Med Chem, 2014).

Assays:
[1] = molecular target: T1, Adenosine receptor A1 (Homo sapiens) (UniProt P30542); assay: Potentiation of CCPA-induced displacement of [3H]-DPCPX from human adenosine A1 receptor expressed in CHO cell membranes at 10 uM after 90 mins relative to CCPA-treated control
T1 sequence (whole entry): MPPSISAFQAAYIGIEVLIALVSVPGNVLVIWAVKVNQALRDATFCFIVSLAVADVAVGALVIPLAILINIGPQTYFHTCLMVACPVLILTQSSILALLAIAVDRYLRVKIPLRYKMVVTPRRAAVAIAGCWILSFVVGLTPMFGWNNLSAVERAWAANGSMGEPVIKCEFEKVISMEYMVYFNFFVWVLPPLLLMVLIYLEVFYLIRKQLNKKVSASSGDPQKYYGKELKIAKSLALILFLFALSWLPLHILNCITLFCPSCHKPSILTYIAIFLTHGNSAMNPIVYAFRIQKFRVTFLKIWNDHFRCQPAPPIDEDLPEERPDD
Summary of the method: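 CCPA (0.01 nM–1 µM) competition against [³H]DPCPX in hA1-CHO membranes, with or without compound at 10 µM. Nonspecific binding defined with 1 µM DPCPX. Ki calculated from IC50 by the Cheng-Prusoff equation; CCPA Ki shift given as fold change; three experiments.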

[2] = molecular target: T1, Adenosine receptor A1 (Homo sapiens); assay: Allosteric enhancement of human adenosine A1 receptor expressed in CHO cells assessed as inhibition of forskolin-stimulated cAMP production at 100 nM preincubated for 10 mins followed by forskolin challenge measured after 5 mins by scintillation counting analysis in presence of CCPA relative to control; format: functional, cell-based
Summary of the method: (§1)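 hA1-CHO cells (10⁶ cells/mL) in phosphate buffer with adenosine deaminase 1.0 IU/mL and Ro 20-1724 0.5 mM, preincubated 10 min at 37 °C. Compound added for 10 min, alone or at 100 nM with CCPA 1 pM. Forskolin 1 µM added for 5 min, stopped with cold 6% TCA. cAMP measured by [³H]-cAMP competition protein-binding assay; percent inhibition versus control; three experiments.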

[3] = molecular target: Adenosine receptor A2a (Homo sapiens) (UniProt P29274); assay: Displacement of [3H]-ZM241385 from human adenosine A2A receptor expressed in CHO cell membranes at 10 uM by scintillation counting analysis relative to control
Summary of the method: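 A2A-expressing CHO membranes, pretreated with adenosine deaminase, in 50 mM Tris-HCl, 10 mM MgCl₂ pH 7.4 with 1 nM [³H]ZM 241385. Incubated 60 min at 4 °C. Compound 10 µM in 1% DMSO final. Filtration and scintillation counting; percent inhibition of specific binding.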

[4] = molecular target: T1, Adenosine receptor A1 (Homo sapiens); assay: Displacement of [3H]-DPCPX from human adenosine A1 receptor expressed in CHO cell membranes at 10 uM by scintillation counting analysis relative to control
Summary of the method: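 hA1-CHO membranes, pretreated with adenosine deaminase, in 50 mM Tris-HCl pH 7.4 with 1 nM [³H]DPCPX. Incubated 120 min at 25 °C. Compound 10 µM added from 100-fold DMSO stock, 1% DMSO final. Bound ligand collected on glass-fibre filters and counted by scintillation; percent inhibition of specific binding.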

[5] = molecular target: T2, Adenosine receptor A3 (Homo sapiens) (UniProt P0DMS8); assay: Displacement of [3H]-MRE-3008-F20 from human adenosine A3 receptor expressed in CHO cell membranes at 10 uM by scintillation counting analysis relative to control
T2 sequence (whole entry): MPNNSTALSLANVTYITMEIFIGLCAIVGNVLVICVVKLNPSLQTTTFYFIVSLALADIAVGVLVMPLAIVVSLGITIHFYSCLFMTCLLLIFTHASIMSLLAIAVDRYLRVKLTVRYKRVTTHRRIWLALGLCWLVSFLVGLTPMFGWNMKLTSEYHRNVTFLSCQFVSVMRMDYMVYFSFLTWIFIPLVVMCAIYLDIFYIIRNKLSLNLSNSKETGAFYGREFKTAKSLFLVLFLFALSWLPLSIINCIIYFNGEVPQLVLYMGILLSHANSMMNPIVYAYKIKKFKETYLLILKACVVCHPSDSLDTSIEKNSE
Summary of the method: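 A3-expressing CHO membranes in 50 mM Tris-HCl, 10 mM MgCl₂, 1 mM EDTA pH 7.4 with 2 nM [³H]MRE-3008-F20. Incubated 120 min at 4 °C. Compound 10 µM in 1% DMSO final. Filtration and scintillation counting; percent inhibition of specific binding.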

[6] = molecular target: T1, Adenosine receptor A1 (Homo sapiens); assay: Allosteric enhancement of human adenosine A1 receptor expressed in CHO cells assessed as inhibition of forskolin-stimulated cAMP production at 10 uM preincubated for 10 mins followed by forskolin challenge measured after 5 mins by scintillation counting analysis relative to control; format: functional, cell-based; summary of the method: as §1
[7] = molecular target: T1, Adenosine receptor A1 (Homo sapiens); assay: Potentiation of [3H]CCPA binding to human adenosine A1 receptor expressed in CHO cell membranes at 10 uM after 90 mins relative to [3H]CCPA-treated control

Sequence of Adenosine receptor A2a (Homo sapiens) (P29274 whole entry): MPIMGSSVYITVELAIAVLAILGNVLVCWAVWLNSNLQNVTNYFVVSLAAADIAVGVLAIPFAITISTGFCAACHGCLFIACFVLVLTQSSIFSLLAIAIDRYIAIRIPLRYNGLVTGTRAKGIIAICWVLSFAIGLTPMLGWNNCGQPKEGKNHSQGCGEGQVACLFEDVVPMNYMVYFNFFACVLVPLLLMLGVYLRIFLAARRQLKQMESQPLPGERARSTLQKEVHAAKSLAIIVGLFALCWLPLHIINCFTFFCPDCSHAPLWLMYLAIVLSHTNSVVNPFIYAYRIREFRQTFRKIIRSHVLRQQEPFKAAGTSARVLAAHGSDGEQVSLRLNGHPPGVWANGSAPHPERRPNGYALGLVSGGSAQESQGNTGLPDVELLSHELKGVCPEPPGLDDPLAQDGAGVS

Work on `CC(C)(C)Cc1csc(N)c1C(=O)c1ccc(Cl)cc1` yielded a fold change (FC) [1] of 1.6, an inhibition [2] of 37% and an inhibition [3] of 6%. It also gave an inhibition [4] of 1%, an inhibition [5] of 5% and an inhibition [6] of 35%. For the same compound, the fold change (FC) [7] was 3.9.

For `CC(C)Cc1csc(N)c1C(=O)c1ccc(Cl)cc1`, the fold change (FC) [1] was 3.4, the inhibition [2] was 19% and the inhibition [3] was 1%. For the same compound, the inhibition [4] was 1%, the inhibition [5] was 1% and the inhibition [6] was 17%. The fold change (FC) [7] was 1.6.

`COc1ccc(-c2sc(N)c(C(=O)c3cccc(Cl)c3)c2CC(C)(C)C)cc1` was tested, and the fold change (FC) [1] was 3.7, the inhibition [2] was 56% and the inhibition [3] was 1%. For the same compound, the inhibition [4] was 1%, the inhibition [5] was 2% and the inhibition [6] was 53%. For the same compound, the fold change (FC) [7] was 6.
